{"data": "Measured values gathered from unrelated publications", "note": "Each line is one published result; the experiments were not run side by side."}
{"Structure (SMILES)": "Cc1c2c(nn1C)CSCc1cc(n(C)n1)CSc1cc(c3ccccc3c1)OCCCc1c(C(=O)O)n(C)c3c-2c(Cl)ccc13", "organism": "Enterococcus faecalis", "test": "microbial growth, broth dilution", "setting": "clinical isolate", "endpoint": "MIC50", "result": "25 µM"}
{"Structure (SMILES)": "Cc1ccc(Nc2cnnc3ccc(-c4ccc(N5CCCN(C)CC5)cc4)cc23)cn1", "organism": "Leishmania major", "test": "parasite growth", "setting": "intracellular, amastigote", "endpoint": "EC50", "result": "> 4.7 µM"}
{"Structure (SMILES)": "CNC(=S)NN=Cc1ccc(C)cc1", "organism": "Leishmania major", "test": "parasite growth, MTT", "setting": "72 h, promastigote", "endpoint": "IC50", "result": "938 µM"}
{"Structure (SMILES)": "C/C(=N\\c1nc(N)nc(/N=C(\\C)c2c(O)c3ccccc3oc2=O)n1)c1c(O)c2ccccc2oc1=O", "organism": "Aspergillus glaucus", "test": "microbial growth, broth dilution", "setting": "48 h", "endpoint": "MIC", "result": "31.2 µg/mL"}
{"Structure (SMILES)": "S=C(NN=Cc1ccc(Br)cc1)Nc1cccnc1", "organism": "Leishmania major", "test": "parasite growth, MTT", "setting": "72 h, promastigote", "endpoint": "IC50", "result": "891 µM"}
{"Structure (SMILES)": "C/C(=N\\C1CCCCC1/N=C(\\C)c1c(O)c2ccccc2oc1=O)c1c(O)c2ccccc2oc1=O (centres unmarked)", "organism": "Aspergillus glaucus", "test": "microbial growth, broth dilution", "setting": "48 h", "endpoint": "MIC", "result": "31.2 µg/mL"}
{"Structure (SMILES)": "CN1CCN(c2ncc(-c3ccc4nncc(Nc5cnccn5)c4c3)cn2)CC1", "organism": "Leishmania major", "test": "parasite growth", "setting": "intracellular, amastigote", "endpoint": "EC50", "result": "> 5 µM"}
{"Structure (SMILES)": "[H]/N=C(\\N/C(=N/[H])NCCCCCCNC(=N)NC(=N)Nc1ccc(Cl)cc1)Nc1ccc(Cl)cc1", "organism": "Enterococcus faecalis", "test": "microbial growth", "endpoint": "MIC", "result": "4 µM"}
{"Structure (SMILES)": "CNC(=S)NN=Cc1ccc(F)cc1", "organism": "Leishmania major", "test": "parasite growth", "test system": "J774.A1", "setting": "72 h, intracellular, amastigote", "endpoint": "IC50", "result": "319 µM"}
{"Structure (SMILES)": "CN[C@H](CC(C)C)C(=O)N[C@H]1C(=O)N[C@@H](CC(N)=O)C(=O)N[C@H]2C(=O)N[C@H]3C(=O)N[C@H](C(=O)N[C@H](C(=O)O)c4cc(O)cc(O)c4-c4cc3ccc4O)[C@H](O)c3ccc(c(Cl)c3)Oc3cc2cc(c3O[C@@H]2O[C@H](CO)[C@@H](O)[C@H](O)[C@H]2O[C@H]2C[C@](C)(N)[C@H](O)[C@H](C)O2)Oc2ccc(cc2Cl)[C@H]1O", "organism": "Enterococcus faecalis", "test": "microbial growth, broth dilution", "setting": "clinical isolate", "endpoint": "MIC50", "result": "2 µg/mL"}
{"Structure (SMILES)": "C/C(=N\\C(=S)/N=C(\\C)c1c(O)c2ccccc2oc1=O)c1c(O)c2ccccc2oc1=O", "organism": "Aspergillus glaucus", "test": "microbial growth, broth dilution", "setting": "48 h", "endpoint": "MIC", "result": "31.2 µg/mL"}
{"Structure (SMILES)": "CNC(=S)NN=Cc1ccc(Br)cc1", "organism": "Leishmania major", "test": "parasite growth", "test system": "J774.A1", "setting": "72 h, intracellular, amastigote", "endpoint": "IC50", "result": "31.8 µM"}
{"Structure (SMILES)": "CC1(C)S[C@@H]2[C@H](NC(=O)[C@H](N)c3ccccc3)C(=O)N2[C@H]1C(=O)O", "organism": "Enterococcus faecalis", "test": "microbial growth", "setting": "clinical isolate", "endpoint": "MIC90", "result": "> 128 µg/mL"}
{"Structure (SMILES)": "CNC(=S)NN=Cc1ccc(OC)c(OC)c1", "organism": "Leishmania major", "test": "parasite growth, MTT", "setting": "72 h, promastigote", "endpoint": "IC50", "result": "54.3 µM"}
{"Structure (SMILES)": "CC(=O)NC[C@H]1CN(c2ccc(N3CCOCC3)c(F)c2)C(=O)O1", "organism": "Enterococcus faecalis", "test": "microbial growth, agar dilution", "test system": "ATCC29212", "endpoint": "MIC", "result": "2 µg/mL"}
{"Structure (SMILES)": "CN1CCN(c2ccc(-c3ccc4c(Nc5cnccn5)cnnc4c3)cc2)CC1", "organism": "Leishmania major", "test": "parasite growth", "setting": "intracellular, amastigote", "endpoint": "EC50", "result": "> 25 µM"}
{"Structure (SMILES)": "OC(Cn1cncn1)(Cn1cncn1)c1ccc(F)cc1F", "organism": "Aspergillus fumigatus", "test": "microbial growth, broth dilution", "test system": "AF293", "setting": "48 h", "endpoint": "MIC", "result": "> 64 µg/mL"}
{"Structure (SMILES)": "OC(Cn1cncn1)(Cn1cncn1)c1ccc(F)cc1F", "organism": "Aspergillus fumigatus", "test": "microbial growth, broth dilution", "endpoint": "MIC", "result": "4 µg/mL"}
{"Structure (SMILES)": "CN1CCN(c2ccc(-c3ccc4nncc(Nc5cnccn5)c4c3)cc2)CC1", "organism": "Leishmania major", "test": "parasite growth", "setting": "intracellular, amastigote", "endpoint": "EC50", "result": "> 13 µM"}
{"Structure (SMILES)": "CNC(=S)NN=Cc1ccc([N+](=O)[O-])cc1", "organism": "Leishmania major", "test": "parasite growth, MTT", "setting": "72 h, promastigote", "endpoint": "IC50", "result": "160 µM"}
{"Structure (SMILES)": "Cc1ccc(Nc2cnnc3cc(-c4cnc(N5CCCN(C)CC5)nc4)ccc23)cn1", "organism": "Leishmania major", "test": "parasite growth", "setting": "intracellular, amastigote", "endpoint": "EC50", "result": "> 23 µM"}
{"Structure (SMILES)": "COc1ccc(C=NNC(=S)Nc2cccnc2)cc1OC", "organism": "Leishmania major", "test": "parasite growth, MTT", "setting": "72 h, promastigote", "endpoint": "IC50", "result": "1080 µM"}
{"Structure (SMILES)": "Cc1ccc(Nc2cnnc3ccc(-c4ccc(N5CCN(C)CC5)cc4)cc23)cn1", "organism": "Leishmania major", "test": "parasite growth", "setting": "intracellular, amastigote", "endpoint": "EC50", "result": "> 24 µM"}
{"Structure (SMILES)": "CC[C@H]1OC(=O)[C@H](C)[C@@H](O[C@H]2C[C@@](C)(OC)[C@@H](O)[C@H](C)O2)[C@H](C)[C@@H](O[C@@H]2O[C@H](C)C[C@H](N(C)C)[C@H]2O)[C@](C)(O)C[C@@H](C)/C(=N\\OCOCCOC)[C@H](C)[C@@H](O)[C@]1(C)O", "organism": "Enterococcus faecalis", "test": "microbial growth, agar dilution", "test system": "ATCC29212", "endpoint": "MIC", "result": "128 µg/mL"}
{"Structure (SMILES)": "CN1CCN(c2ccc(-c3ccc4nncc(Nc5ncccn5)c4c3)cc2)CC1", "organism": "Leishmania major", "test": "parasite growth", "setting": "intracellular, amastigote", "endpoint": "EC50", "result": "> 2.5 µM"}
{"Structure (SMILES)": "CC1(C)S[C@@H]2[C@H](NC(=O)[C@H](N)c3ccccc3)C(=O)N2[C@H]1C(=O)O", "organism": "Enterococcus faecalis", "test": "microbial growth, broth dilution", "test system": "ATCC19433", "setting": "12 h", "endpoint": "MIC", "result": "0.5 µg/mL"}
{"Structure (SMILES)": "COc1ccc(Nc2cnnc3cc(-c4cnc(N5CCCN(C)CC5)nc4)ccc23)cc1Cl", "organism": "Leishmania major", "test": "parasite growth", "setting": "intracellular, amastigote", "endpoint": "EC50", "result": "> 2.1 µM"}
{"Structure (SMILES)": "COc1ccc(C=NNC(=S)Nc2cccnc2)cc1", "organism": "Leishmania major", "test": "parasite growth", "test system": "J774.A1", "setting": "72 h, intracellular, amastigote", "endpoint": "IC50", "result": "892 µM"}
{"Structure (SMILES)": "C/C(=N\\N=C(/C)c1c(O)c2ccccc2oc1=O)c1c(O)c2ccccc2oc1=O", "organism": "Aspergillus glaucus", "test": "microbial growth, broth dilution", "setting": "48 h", "endpoint": "MIC", "result": "31.2 µg/mL"}
{"Structure (SMILES)": "COc1c(N2C[C@@H]3CCCN[C@@H]3C2)c(F)cc2c(=O)c(C(=O)O)cn(C3CC3)c12", "organism": "Enterococcus faecalis", "test": "microbial growth, agar dilution", "test system": "ATCC29212", "endpoint": "MIC", "result": "8 µg/mL"}
{"Structure (SMILES)": "C/C(=N\\CCNCC/N=C(\\C)c1c(O)c2ccccc2oc1=O)c1c(O)c2ccccc2oc1=O", "organism": "Aspergillus glaucus", "test": "microbial growth, broth dilution", "setting": "48 h", "endpoint": "MIC", "result": "31.2 µg/mL"}
{"Structure (SMILES)": "C=C[C@]1(C)C[C@@H](OC(=O)CS[C@@H]2C[C@H]3CC[C@@H](C2)N3C)[C@]2(C)[C@H](C)CC[C@]3(CCC(=O)[C@H]32)[C@@H](C)[C@@H]1O", "organism": "Enterococcus faecalis", "test": "microbial growth", "setting": "clinical isolate", "endpoint": "MIC90", "result": "> 128 µg/mL"}
